# Experimental data pooled from the literature.
# Protocols differ between the studies behind these lines.
# Observed: cell growth or viability
SMILES,cell line,test,conditions,measurement,result
CCCc1n(Cc2ccc3ccccc3n2)cc[n+]1Cc1ccc2ccccc2c1,HOP-62,SRB,,TGI,5.38 µM
Cc1cc(C)n(C(=S)[S][Au][PH](CCCCCC[PH]([Au][S]C(=S)n2nc(C)cc2C)(c2ccccc2)c2ccccc2)(c2ccccc2)c2ccccc2)n1,UO-31,,,GI50,0.482 µM
c1ccc2cc(Cn3cc[n+](Cc4ccc5ccccc5c4)c3)ccc2c1,HOP-92,SRB,,TGI,1.39 µM
CCCCc1ccc2[nH]c(NC(=O)OC)nc2c1,CAL-27,,72 h,IC50,0.27 µM
CC1(C)CCC(CN2CCN(c3ccc(C(=O)NS(=O)(=O)c4ccc(NCC5CCOCC5)c([N+](=O)[O-])c4)c(Oc4cnc5[nH]ccc5c4)c3)CC2)=C(c2ccc(Cl)cc2)C1,MDCK,,24 h,EC50,> 50 µM
COc1cc(OC)c2nccc(N3CCc4c(cc(Cn5ccnc5)cc4-c4cn(C)nc4C(F)(F)F)C3=O)c2c1,K562,ATP luminescence,5 days,GI50,7.3 µM
COc1ccc(-c2ccc(-c3ccc(C(=N)N)nc3)s2)cc1Cl,UO-31,,,GI50,1.55 µM
CCc1n(Cc2ccc3ccccc3n2)cc[n+]1Cc1ccc2ccccc2c1,HOP-62,SRB,,TGI,7.02 µM
Nc1c2c(nc3ccccc13)CCCC2O (stereo not drawn),CAL-27,,72 h,IC50,> 20 µM
Cc1n(Cc2ccc3ccccc3n2)cc[n+]1Cc1ccc2ccccc2c1,HOP-62,SRB,,TGI,6.66 µM
COc1cc(-c2ccc(-c3ccc(C(=N)N)nc3)s2)cc(OC)c1OC,UO-31,,,GI50,1.88 µM
CC(C)C[C@H](NC(=O)[C@H](Cc1ccccc1)NC(=O)c1cnccn1)B(O)O,OVK18,ATP luminescence,,IC50,0.0088 µM
COc1ccc(-c2ccc(-c3ccc(C(=N)N)nc3)s2)cc1,SN12C,,,GI50,1.83 µM
CC1(C)C(=O)NC2=C1C(=O)C(=O)c1ccccc12,CAL-27,,72 h,IC50,2.88 µM
c1ccc(-c2n(Cc3ccc4ccccc4c3)cc[n+]2Cc2ccc3ccccc3c2)cc1,HOP-92,SRB,,TGI,2.28 µM
